Data published in ChEMBL document CHEMBL3593207, “Imidazole clubbed 1,3,4-oxadiazole derivatives as potential antifungal agents” (2015).

Assays:
Type in all cases: functional
Candida albicans [1] = experiment: Antifungal activity against Candida albicans ATCC 10261 by broth microdilution assay
How it was run: (§1)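 CLSI M27-A3 broth microdilution. Compounds diluted to 1 mg/ml in 1% DMSO. Fluconazole (1 mg/ml) served as positive control, 1% DMSO as vehicle control, with media and culture controls. Triplicate at each concentration, repeated thrice. Inocula came from YPDA stocks subcultured in broth for 48 h at 37 °C.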

Candida tropicalis [2] = experiment: Antifungal activity against Candida tropicalis ATCC 750 by broth microdilution assay; how it was run: as §1
Candida albicans [3] = experiment: Antifungal activity against clinical isolates of Candida albicans 2323 by broth microdilution assay; how it was run: as §1
Candida albicans [4] = experiment: Antifungal activity against clinical isolates of Candida albicans 2367 by broth microdilution assay; how it was run: as §1
Candida albicans [5] = experiment: Antifungal activity against clinical isolates of Candida albicans 2779 by broth microdilution assay; how it was run: as §1
Candida tropicalis [6] = experiment: Antifungal activity against clinical isolates of Candida tropicalis 2029 by broth microdilution assay; how it was run: as §1
Candida tropicalis [7] = experiment: Antifungal activity against clinical isolates of Candida tropicalis 2356 by broth microdilution assay; how it was run: as §1

Measured: MIC

CCc1ccnc(-c2nccn2Cc2nnc(COc3ccc(Cl)cc3)o2)c1
> 1000 µg/mL: all assays above

CCc1ccnc(-c2nccn2Cc2nnc(-c3ccccc3)o2)c1
> 1000 µg/mL: all assays above

CCc1ccnc(-c2nccn2Cc2nnc(-c3ccccc3N)o2)c1
> 1000 µg/mL: all assays above

CCc1ccnc(-c2nccn2Cc2nnc(Cc3ccc(C(C)C)cc3)o2)c1
> 1000 µg/mL: all assays above

CCc1ccnc(-c2nccn2Cc2nnc(-c3ccccc3Cl)o2)c1
> 1000 µg/mL: all assays above

CCc1ccnc(-c2nccn2Cc2nnc(-c3ccc(Cl)cc3Cl)o2)c1
> 1000 µg/mL: all assays above

CCc1ccnc(-c2nccn2Cc2nnc(-c3ccc(Cl)cc3)o2)c1
> 1000 µg/mL: all assays above
